Data reported in ChEMBL document CHEMBL2034857, “Discovery of the macrocycle (9E)-15-(2-(pyrrolidin-1-yl)ethoxy)-7,12,25-trioxa-19,21,24-triaza-tetracyclo[18.3.1.1(2,5).1(14,18)]hexacosa-1(24),2,4,9,14(26),15,17,20,22-nonaene (SB1578), a potent inhibitor of janus kinase 2/fms-like tyrosine kinase-3 (JAK2/FLT3) for the treatment of rheumatoid …” (J Med Chem, 2012).
Converted amounts (≈) assume the structure as drawn.

Assays:
Mus musculus [1] = test: Antiarthritic activity in po dosed B10/R3 mouse immunized with bovine type2 collagen in Freund's complete adjuvant assessed as inhibition of increase in clinical arthritic scores administered bid for 10 days measured for 10 days; type: functional, organism-based
[2] = Selectivity ratio of IC50 for recombinant JAK1 to IC50 for recombinant JAK2
[3] = Selectivity ratio of IC50 for recombinant JAK3 to IC50 for recombinant JAK2
[4] = Selectivity ratio of IC50 for recombinant CDK2 to IC50 for recombinant JAK2
Mus musculus [5] = test: Antiarthritic activity in B10/R3 mouse immunized with bovine type2 collagen in Freund's complete adjuvant assessed as inhibition of increase in clinical arthritic scores at 0.1 mg/kg, po administered bid for 10 days measured for 10 days; type: functional; settings: B10/R3, 240 h
[6] = Thermodynamic solubility of the compound at pH 7; type: physicochemical; settings: buffer, read-out: Therm_solubility
Procedure, shortened: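 The citrate salt (~5 mg) was made up at 5 mg/mL in pH-buffered solution, in triplicate. It was shaken 24 h at 600 rpm at room temperature, filtered (0.4 μm) and the final pH recorded. The filtrate was diluted in acetonitrile/water (1:1), centrifuged and quantified by HPLC-UV. Two determinations were made on two different batches.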

With `C1=C/COCc2cc(ccc2OCCN2CCCC2)Nc2nccc(n2)-c2ccc(o2)COC/1` (mixture of isomers) the inhibition (Mus musculus [1]) was “Dose-dependent effect”, the Ratio IC50 [2] was 58 and the Ratio IC50 [3] was 93. For the same compound, the Ratio IC50 [4] was 152.

Compound `C[C@@H]1C[C@H]2[C@@H]3CCC4=CC(=O)C=C[C@]4(C)[C@@]3(F)[C@@H](O)C[C@]2(C)[C@@]1(O)C(=O)CO` [DEXAMETHASONE] has an inhibition in vivo at 0.1 mg/kg (Mus musculus [5]) of 63%.

In the case of `C1=C/COCc2cc(ccc2OCCN2CCCC2)Nc2nccc(n2)-c2cccc(c2)COC/1` [PACRITINIB], the solubility thermodynamic [6] is reported as 150 µg/mL (≈ 317 µM).
